Results from different studies.
Protocols differ between the studies behind these lines.
Target: Serine/threonine-protein kinase SIK3 (SIK3, Homo sapiens, UniProt Q9Y2K2)

SMILES | assay | setting | quantity | result
COc1cc(Nc2cnc(C#N)c(O[C@H](C)CN(C)C)n2)ncc1-c1cnn(C)c1 | enzyme activity, inhibitor, radiometric | 1 µM | remaining activity | 89%
CC(C)(C)c1nc(-c2cccc(NS(=O)(=O)c3c(F)cccc3F)c2F)c(-c2ccnc(N)n2)s1 | enzyme activity, inhibitor, radiometric | 1 µM | remaining activity | 60%
Cc1ccc(C(=O)Nc2ccc(CN3CCN(C)CC3)c(C(F)(F)F)c2)cc1C#Cc1cnc2cccnn12 | enzyme activity, inhibitor | 23.5 nM | remaining activity | 87%
FC(F)(F)Oc1cccc(-c2cnc3ccc(-c4ccncc4)nn23)c1 | enzyme activity, inhibitor, radiometric | 5 µM | activity vs control | 102%
O=S(=O)(NC1CCC(c2cc(F)ccc2F)(S(=O)(=O)c2ccc(Cl)cc2)CC1)C(F)(F)F (stereo not drawn) | cell-free assay, competition with immobilised ligand | 1 µM | remaining binding | 100%
COc1cc(/C=C/C(=O)CC(=O)/C=C/c2ccc(O)c(OC)c2)ccc1O | enzyme activity, inhibitor | 1 µM | activity vs control | 91%
COc1cc(Cl)c(C(=O)N[C@@H](CN[C@H]2CC[C@@H](N)CC2)Cc2ccc(C#N)cc2)cc1-c1ccc(CN[C@H](C)c2ccc(C)cc2)o1 | enzyme activity, inhibitor | 1 µM | remaining activity | 102%
CC(C)(C)c1nc2c(s1)c1nc(N)ncc1c1ccc(NS(=O)(=O)c3c(F)cccc3F)c(F)c12 | enzyme activity, inhibitor, radiometric | 1 µM | remaining activity | 98%
O=C(Nc1cnn(-c2csc(C(=O)NC3COC3)c2)c1)Nc1c(F)cccc1Cl | enzyme activity, inhibitor | 5 µM | remaining activity | 94.5%
Nc1ncnc2occ(-c3ccc(NC(=O)Nc4cc(C(F)(F)F)ccc4F)cc3)c12 | cell-free assay, inhibitor | 20 µM | remaining signal | 76%
Cc1sc(C(=O)NC2COC2)cc1-n1cc(NC(=O)Nc2c(F)cccc2Cl)cn1 | enzyme activity, inhibitor | 10 µM | remaining activity | 86.9%
CN(C(=O)c1ccccc1)c1cc(N(C)c2ccc3c(c2)CCc2ccc(C(=O)NCCN4CCOCC4)cc2C3=O)ccc1F | cell-free assay, competition with immobilised ligand | 1 µM | remaining binding | 74%
